IDE inh: inhibits human insulin-degrading enzyme in HEK cells. FAbetaB cleavage, fluorescence polarization. P14735. AID 434962. inhibition, % at 5.59 µM. 320,000 compounds, 0.41% hits;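 active = percent inhibition above the average of all tested compounds plus 3 SD, set per screening campaign, cut at about 16% in these data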;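 note: IDE supplied by intact live HEK cells; FP after avidin binding of uncleaved biotin substrate so inhibition keeps polarization high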
TPT1 inh: C. albicans TPT1 enzyme inhibition; recombinant caTPT1, FP RNA substrate dephosphorylation; AID 1962; 300,000 compounds, 0.81% hits; inhibition, % at 5 µM;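 active = inhibition above the mean of all tested compounds plus 3 SD, set per screening campaign, cut at about 24% in these data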
proCasp7 act: activates human procaspase-7, counter-screen for procaspase-3 activators | 330,000 compounds, 0.093% hits | AID 463210 | recombinant procaspase-7, Ac-DEVD-pNA absorbance 405 nm; D23A/D198A/D206A triple mutant, cannot self-cleave; scale: DMSO 0, 5 µM enzyme 100 | activation, % at 8.5 µM;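 active = percent activation above the screen-wide mean plus 3 SD, cut at about 25% in these data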
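System: Uncleavable procaspase-7 mutant enzyme; Amount: 2 µM procaspase-7 mutant as dispensed; Schedule: 1 h compound preincubation, 2 h substrate cleavage, 25 °C; Measured by: 405 nm absorbance of p-nitroaniline; Evaluation: percent activation from buffer-corrected 0–120 min absorbance change; Control set: low DMSO alone, high DMSO plus 5 µM PC-7.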
IDE act: activators of human insulin-degrading enzyme in cells | activation, % at 5.96 µM | 340,000 compounds, 0.073% hits | HEK cells, FAbeta-B cleavage, fluorescence polarization; 0% vehicle, 100% cell-free pure enzyme wells | P14735;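 active = activation above the mean of all tested compounds plus 3 SD, set per screening campaign, cut at about 17% in these data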
procasp3 activ: procaspase-3 (human) activation. activation, % at 8.5 µM. 330,000 compounds, 0.11% hits. AID 463141. recombinant procaspase-3 D3A, Ac-DEVD-pNA absorbance 405 nm;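 active = activation above the mean of all tested compounds plus 3 SD, cut at about 21% in these data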
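Assay system – Procaspase-3 D3A mutant, all three cleavage aspartates alanine · Controls – DMSO-only low control, 5 µM PC-3 D3A high control · Schedule – 1 h compound preincubation, 2 h substrate hydrolysis at 25 °C · Signal – 405 nm absorbance of p-nitroaniline, reads at 0 and 120 min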
TPT1 inh confirm: confirmation of Candida albicans TPT1 inhibitors; shares compounds with TPT1 inh; inhibition, % at 5 µM; recombinant caTPT1, fluorescence polarization, RNase T1 coupled; AID 2149; 2,400 compounds, 74% hits;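 active = inhibition above the primary screen limit, the mean inhibition of all tested compounds plus 3 SD, cut at about 25% in these data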
RNase T1 inh: blocks Aspergillus oryzae RNase T1, a TPT1 counter-screen; RNase T1 cleavage, fluorescence polarization, 1536-well; AID 2153; inhibition, % at 5 µM; shares compounds with TPT1 inh; 2,400 compounds, 83% hits;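 active = inhibition above the solvent-only control well mean plus 3 SD, limit set per screening run, cut at about 23% in these data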;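 note: inhibitors block cleavage so intact labeled substrate keeps polarization high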
A number is an active result; 0 = inactive; - = no result shown. Only some compounds are listed: those with a hit (about 1.2% of all), similar ones and a draw of the others.

SMILES	IDE inh	TPT1 inh	proCasp7 act	IDE act	procasp3 activ	TPT1 inh confirm	RNase T1 inh
Cc1ccc2nc(SCC(=O)Nc3cccc(S(=O)(=O)NC4=NCCCCC4)c3)[nH]c2c1	0	0	0	0	0	-	-
CN(C)S(=O)(=O)c1cccc(NC(=S)NNC(=O)c2cc3ccccc3cc2O)c1	0	-	0	0	0	-	-
COC(=O)CS(=O)(=O)c1nnc([C@H](Cc2ccccc2)NC(=O)OC(C)(C)C)o1	0	0	0	0	0	-	-
COc1ccccc1N1CCN(C(=O)c2ccc3c(c2)NC(=O)C(CSCc2ccccc2C)N3)CC1 (stereo not drawn)	0	75.0	0	-	0	0	25.9
Nc1nc(Cl)cc(N2CCCC2)n1	0	0	0	0	0	-	-
CCOC(=O)CNC(=O)C1CCN(S(=O)(=O)c2ccc(-c3nn[nH]n3)cc2)CC1	0	0	0	0	0	-	-
Cn1cccc1/C=C1\SC(=S)N(NC(=O)c2ccccc2)C1=O	0	88.5	0	0	0	91.2	111.4
N=C1/C(=C\c2ccc(-c3cccc(C(=O)O)c3)o2)C(=O)N=C2SC=C(c3ccccc3)N12	0	66	0	0	0	82	92
Cc1cc(C)c[n+](CC(=O)c2ccccc2)c1	-	-	-	0	-	-	-
Cc1cn2c(N)c(C=C3C=C(Cl)C(=O)C(Cl)=C3)c(=O)nc2s1	-	-	-	0	-	-	-
O=C(NCC1COc2ccccc2O1)c1ccc(Cl)c(S(=O)(=O)N2CCCC2)c1 (stereo not drawn)	0	-	0	0	0	-	-
CCCN1C(=O)/C(=C\C=C2/Sc3ccccc3N2CCO)SC1=S	0	64	0	0	0	42	54
O=C1N=C(C=c2ccc(=Cc3[nH]c(=O)[nH]c3O)cc2)C(=O)N1	0	0	0	-	0	-	-
COc1cc(/C=C2/C(=O)ON=C2c2ccccc2)ccc1O	0	0	0	0	0	-	-
COc1ccccc1/C=C1\SC(=S)N(C(C(=O)O)c2ccccc2)C1=O (stereo not drawn)	0	0	0	0	0	-	-
CN1CCc2c(sc(/N=C/c3c[nH]c4ccccc34)c2C#N)C1	0	44	0	-	0	43	53
COCCCNC(=O)/C(C#N)=C1\N=C(NC(=O)c2cccs2)c2ccccc21	0	31	0	0	0	0	0
CN(C)c1ccc(/C=C(\Cl)c2nc3ccccc3s2)cc1	0	73	0	0	0	84	91
O=S(=O)(NC(=NCc1ccccc1)c1ccc(F)cc1)c1ccc(Cl)cc1	0	0	0	0	0	-	-
CN1C(=O)/C(=C\C=C2/CCCN2C)N(C)C1=S	0	60	0	0	0	88	102
O=C(CCn1ccnc1)Nc1cc(Cl)ccc1O	0	0	0	0	0	-	-
COc1cc(/C=N/Nc2nc3ccccc3[nH]2)ccc1O	0	0	0	0	0	-	-
CC(C)(C)c1ccc(C(=O)NNc2cc(N3CCOCC3)nc(N3CCOCC3)n2)cc1	0	0	0	0	0	-	-
COc1ccccc1OCC(=O)/C=C1/N(C)c2ccccc2C1(C)C	0	0	0	0	0	-	-
Cc1ccc2c(c1)c1ncnc(N3CCN(c4ccccc4)CC3)c1n2C	0	0	0	0	0	-	-
SMILES	IDE inh	TPT1 inh	proCasp7 act	IDE act	procasp3 activ	TPT1 inh confirm	RNase T1 inh
CCOC(=O)c1[nH]c(C)c(C(=O)Nc2ccc(C)c(F)c2)c1C	0	0	0	0	0	-	-
Cc1cccc(CN2C(=O)/C(=C\c3ccc(C(=O)NCCN4CCOCC4)cc3)Sc3ccccc32)c1	0	0	0	0	0	-	-
N#C/C(=C\c1cc(O)c(O)c(O)c1)C(N)=O	0	33	0	0	0	27	36
CCCCC(=O)Nc1ccc(NC(=O)c2ccc([N+](=O)[O-])cc2)cc1OC	0	0	0	0	0	-	-
O=[N+]([O-])c1ccc(N/N=C/c2ccccc2O)cc1	0	50	0	0	0	69	81
O=S(=O)(Nc1cc2nc3ccccc3nc2n1Cc1ccccc1)c1ccc(Cl)cc1	0	44	0	0	0	39	51
CCc1ccc(/C(C)=N\Nc2ccc([N+](=O)[O-])cc2)cc1	0	81	0	0	0	56	71
O=C(CCCn1cncn1)N1CCCC(N2CCN(c3ccc(F)cc3)CC2)C1 (stereo not drawn)	0	0	0	0	0	-	-
COc1ccc(NS(=O)(=O)c2cccs2)cc1S(=O)(=O)N1CCCCC1	0	0	0	0	0	-	-
COc1cc(/C=C/C(=O)O)cc(OC)c1O	0	0	0	0	0	-	-
CCCCn1c(SCC(=O)N2CCC(C)CC2)nc2ccsc2c1=O	0	0	0	0	0	-	-
Cc1ccc(/C=C2/C(=O)ON=C2c2ccccc2)o1	0	34	0	0	0	0	25
O=C(N/N=C/c1ccc(-c2cccc(C(F)(F)F)c2)o1)c1ccccc1Br	0	39	0	0	0	38	49
CS(=O)(=O)N(CC(=O)N1CCc2ccccc2C1)c1cccc(Br)c1	0	0	0	0	0	-	-
N#C/C(=C\c1ccc(O)c(O)c1)C(=O)Nc1cccc2ncccc12	0	24	0	0	0	0	27
Cn1c(=O)oc2cc(S(=O)(=O)N3CCN(c4cccc(Cl)c4)CC3)ccc21	0	81	0	0	0	24	33
CCCCc1ccc(CC2S/C(=C(\C#N)C(=O)N3CCOCC3)N(c3ccccc3)C2=O)cc1 (stereo not drawn)	0	35	0	0	0	62	74
O=C1S/C(=C\c2ccc(N3CCOCC3)o2)C(=O)N1Cc1ccc(F)cc1	0	142	0	0	0	168	165
O=C(O)c1ccc(C=C(c2nc3ccccc3s2)c2nc3ccccc3s2)cc1	0	0	0	0	0	-	-
CC(C)(C)c1csc(NC(=O)Cc2cccs2)n1	0	99	0	0	0	0	0
CCN(CC)C(=O)[C@H]1C[C@H](CC(=O)NCCCn2ccnc2)C(=O)N2CCc3c([nH]c4cc(CCC(=O)N(C)C)ccc34)[C@]12C	-	-	0	0	0	-	-
CCOc1ncccc1C(=O)NC(C)CCc1ccccc1 (stereo not drawn)	-	-	-	0	-	-	-
C=C(C)c1cccc(C(C)(C)NC(=O)NCC2CCCO2)c1 (stereo not drawn)	0	25	0	0	0	0	0
CC1=[N+](CC(=O)c2ccccc2)CCn2cccc21	0	49	0	-	0	0	0
COc1cc([N+](=O)[O-])ccc1NC(=O)CN(C)C	0	26	0	0	0	0	0
